# Tests used:
# [1] = target: T1, Adenosine receptor A1 (Homo sapiens) (UniProt P30542); assay: Displacement of [3H]DPCPX from human recombinant adenosine A1 receptor expressed in CHO cells at 1 uM by microplate beta scintillation counter; type: cell-based
# T1 sequence (whole entry): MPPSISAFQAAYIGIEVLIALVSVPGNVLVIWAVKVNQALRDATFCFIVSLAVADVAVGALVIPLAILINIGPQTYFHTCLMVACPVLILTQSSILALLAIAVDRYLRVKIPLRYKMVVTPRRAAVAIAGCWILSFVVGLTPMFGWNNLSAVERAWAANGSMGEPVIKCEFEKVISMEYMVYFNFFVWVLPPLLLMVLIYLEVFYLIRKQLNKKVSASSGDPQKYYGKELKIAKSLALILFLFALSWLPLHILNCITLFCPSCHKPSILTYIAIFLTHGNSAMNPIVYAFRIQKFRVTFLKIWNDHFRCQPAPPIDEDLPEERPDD
# Method in brief: (§1)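 Membranes from CHO cells expressing human A1 were labelled with 2 nM [3H]DPCPX. Non-specific binding was defined with (R)-PIA. Incubation ran 60 min at 25 °C, then samples were filtered and counted by beta scintillation. IC50 came from non-linear regression, and Ki from Cheng–Prusoff. Weak or poorly soluble compounds were reported as % inhibition of specific binding at a single concentration. Mean of 3 experiments, each in duplicate.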
# [2] = target: T2, Adenosine receptor A2b (Homo sapiens) (UniProt P29275); assay: Displacement of [3H]DPCPX from human recombinant adenosine A2B receptor expressed in HEK293 cells at 1 uM by microplate beta scintillation counter; type: cell-based
# T2 sequence (whole entry): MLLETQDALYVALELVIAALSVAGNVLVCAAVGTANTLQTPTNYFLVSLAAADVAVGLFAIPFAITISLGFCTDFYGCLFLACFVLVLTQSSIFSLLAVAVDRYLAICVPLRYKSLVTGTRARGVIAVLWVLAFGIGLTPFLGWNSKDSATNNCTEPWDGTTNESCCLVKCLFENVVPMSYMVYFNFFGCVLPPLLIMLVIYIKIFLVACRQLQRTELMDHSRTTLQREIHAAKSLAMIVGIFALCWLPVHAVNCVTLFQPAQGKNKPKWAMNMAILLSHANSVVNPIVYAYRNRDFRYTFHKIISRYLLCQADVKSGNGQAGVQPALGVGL
# Method in brief: (§2)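 Membranes from HEK-293 cells expressing human A2B were labelled with 35 nM [3H]DPCPX. Incubation ran 30 min at 25 °C, followed by filtration and beta scintillation counting. IC50 was fitted by non-linear regression and converted to Ki by Cheng–Prusoff. Weak or poorly soluble compounds were given as % inhibition of specific binding at a single concentration. n = 3, each in duplicate.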
# [3] = target: T3, Adenosine receptor A3 (Homo sapiens) (UniProt P0DMS8); assay: Displacement of [3H]NECA from human recombinant adenosine A3 receptor expressed in human HeLa cells at 1 uM by microplate beta scintillation counter; type: cell-based
# T3 sequence (whole entry): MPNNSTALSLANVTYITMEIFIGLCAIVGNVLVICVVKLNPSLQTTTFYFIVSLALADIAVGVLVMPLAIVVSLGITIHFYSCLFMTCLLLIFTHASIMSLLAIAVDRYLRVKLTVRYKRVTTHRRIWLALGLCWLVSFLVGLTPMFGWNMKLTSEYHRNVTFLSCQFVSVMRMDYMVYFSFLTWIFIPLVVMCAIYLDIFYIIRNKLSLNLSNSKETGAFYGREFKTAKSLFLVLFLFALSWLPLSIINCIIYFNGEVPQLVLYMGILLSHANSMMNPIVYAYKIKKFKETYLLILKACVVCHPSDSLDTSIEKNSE
# Method in brief: (§3)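 HeLa-A3 cell membranes were labelled with 30 nM [3H]NECA. Non-specific binding was defined with (R)-PIA. After 180 min at 25 °C, samples were filtered and counted by beta scintillation. Ki was calculated by Cheng–Prusoff from IC50 obtained by non-linear regression. Weak or poorly soluble compounds were reported as % inhibition of specific binding at a single concentration. Mean of 3 experiments in duplicate.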
# Adenosine receptor A2a [4] = target: T4, Adenosine receptor A2a (Homo sapiens, UniProt P29274); assay: Displacement of [3H]ZM241385 from human recombinant adenosine A2A receptor expressed in human HeLa cells at 1 uM by microplate beta scintillation counter; type: cell-based
# Method in brief: (§4)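 Competition used HeLa cell membranes expressing human A2A with [3H]ZM241385. Non-specific binding was set with NECA. Incubation was 30 min at 25 °C, then filtration and beta scintillation counting. IC50 from non-linear regression was converted to Ki (Cheng–Prusoff). Weak or poorly soluble compounds were reported as % inhibition of specific binding at a single concentration. Three experiments, each in duplicate.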
# Adenosine receptor A3 = target: T5, Adenosine receptor A3 (Homo sapiens, UniProt P0DMS8); assay: Displacement of [3H]NECA from human recombinant adenosine A3 receptor expressed in human HeLa cells by microplate beta scintillation counter; type: cell-based; method in brief: as §3
# T5 sequence (P0DMS8 whole entry): T3 sequence (whole entry)
# Homo sapiens [5] = organism: Homo sapiens; assay: Selectivity ratio of Ki for human adenosine A1 receptor to Ki for human adenosine A2B receptor
# Method in brief: (§5)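 Ratios of Ki values at each human subtype to Ki at human A2B (HEK-293 membranes, [3H]DPCPX). Each Ki was derived by Cheng–Prusoff from IC50 of radioligand competition binding in membranes of transfected cells. Results are the mean of 3 experiments, each in duplicate.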
# Adenosine receptor A2b = target: T6, Adenosine receptor A2b (Homo sapiens, UniProt P29275); assay: Displacement of [3H]DPCPX from human recombinant adenosine A2B receptor expressed in HEK293 cells by microplate beta scintillation counter; type: cell-based; method in brief: as §2
# T6 sequence (P29275 whole entry): T2 sequence (whole entry)
# Adenosine receptor A1 = target: T7, Adenosine receptor A1 (Homo sapiens, UniProt P30542); assay: Displacement of [3H]DPCPX from human recombinant adenosine A1 receptor expressed in CHO cells by microplate beta scintillation counter; type: cell-based; method in brief: as §1
# T7 sequence (P30542 whole entry): T1 sequence (whole entry)
# Homo sapiens [6] = organism: Homo sapiens; assay: Selectivity ratio of Ki for human adenosine A3 receptor to Ki for human adenosine A2B receptor; method in brief: as §5
# Adenosine receptor A2a [7] = target: T4, Adenosine receptor A2a; assay: Displacement of [3H]ZM241385 from human recombinant adenosine A2A receptor expressed in human HeLa cells by microplate beta scintillation counter; type: cell-based; method in brief: as §4
# Homo sapiens [8] = organism: Homo sapiens; assay: Selectivity ratio of Ki for human adenosine A2A receptor to Ki for human adenosine A2B receptor; method in brief: as §5
# T4 sequence (P29274 whole entry): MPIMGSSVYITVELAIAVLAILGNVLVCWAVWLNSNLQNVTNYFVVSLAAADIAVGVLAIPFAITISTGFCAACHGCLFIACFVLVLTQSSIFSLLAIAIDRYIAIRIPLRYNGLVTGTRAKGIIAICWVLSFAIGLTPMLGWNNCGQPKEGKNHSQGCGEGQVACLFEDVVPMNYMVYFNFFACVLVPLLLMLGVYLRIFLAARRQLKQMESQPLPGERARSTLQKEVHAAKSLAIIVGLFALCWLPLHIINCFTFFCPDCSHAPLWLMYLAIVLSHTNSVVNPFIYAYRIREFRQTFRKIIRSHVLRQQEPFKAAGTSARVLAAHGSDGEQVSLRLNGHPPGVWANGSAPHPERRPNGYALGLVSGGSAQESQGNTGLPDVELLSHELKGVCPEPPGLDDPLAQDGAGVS
Activity [1] [%],Activity [2] [%],Activity [3] [%],Activity (Adenosine receptor A2a [4]) [%],Ki (Adenosine receptor A3) [nM],Ratio Ki (Homo sapiens [5]),Ki (Adenosine receptor A2b) [nM],Ki (Adenosine receptor A1) [nM],Ratio Ki (Homo sapiens [6]),Ki (Adenosine receptor A2a [7]) [nM],Ratio Ki (Homo sapiens [8]),SMILES
29,32,0,20,,,,,,,,CCn1c(=O)c2[nH]c(-c3ccccc3)nc2n(CC[S+]([O-])CC)c1=O (stereo not drawn)
15,2,15,13,,,,,,,,CCCn1c(=O)c2[nH]c(Cc3ccccc3)nc2n(CCS(=O)(=O)CC)c1=O
2,32,10,24,,,,,,,,CCCn1c(=O)c2[nH]c(Cc3ccccc3)nc2n(CC2CCCO2)c1=O (stereo not drawn)
42,2,2,11,,,,,,,,Cn1c(=O)c2[nH]c(Cc3cccs3)nc2n(CC2CCCCC2)c1=O
21,48,4,28,,,,,,,,CCn1c(=O)c2c(nc(Cc3c(F)cccc3F)n2C)n(Cc2ccccc2)c1=O
,,,12,407,0.3,479,148,0.9,,,CCSCCn1c(=O)n(CC)c(=O)c2[nH]c(-c3ccccc3)nc21
22,52,39,6,,,,,,,,CCn1c(=O)c2[nH]c(Cc3cccs3)nc2n(Cc2ccccc2)c1=O
6,55,6,1,,,,,,,,CCn1c(=O)c2[nH]c(Cc3ccccc3)nc2n(CCS(=O)(=O)CC)c1=O
35,18,35,0,,,,,,,,CCn1c(=O)c2[nH]c(-c3ccccc3)nc2n(CCS(=O)(=O)CC)c1=O
33,12,1,8,,,,,,,,CCCn1c(=O)c2[nH]c(Cc3ccccc3)nc2n(CCSCC)c1=O
5,0,3,0,,,,,,,,CCn1c(=O)c2[nH]c(Cc3ccccc3)nc2n(CC[S+]([O-])CC)c1=O (stereo not drawn)
10,1,18,7,,,,,,,,CCCn1c(=O)c2[nH]c(Cc3ccccc3)nc2n(CC[S+]([O-])CC)c1=O (stereo not drawn)
,34,41,29,,,,219,,,,Cn1c(=O)c2[nH]c(-c3cccs3)nc2n(CC2CCCCC2)c1=O
,,22,,,3.7,26.9,100,,219,8.1,CCn1c(=O)c2c(nc(Cc3ccco3)n2C)n(Cc2cccs2)c1=O
4,1,16,50,,,,,,,,O=c1c2[nH]c(Cc3cccs3)nc2n(CC2CCCCC2)c(=O)n1CC1CCCCC1
,,6,,,1.1,372,389,,759,2.1,CCn1c(=O)c2c(nc(Cc3cccs3)n2C)n(Cc2ccccc2)c1=O
,,20,,,0.9,135,120,,178,1.3,CCn1c(=O)c2c(nc(Cc3c(F)cccc3F)n2C)n(Cc2cccs2)c1=O

Activity [1] [%],Activity [2] [%],Activity [3] [%],Activity (Adenosine receptor A2a [4]) [%],Ki (Adenosine receptor A3) [nM],Ratio Ki (Homo sapiens [5]),Ki (Adenosine receptor A2b) [nM],Ki (Adenosine receptor A1) [nM],Ratio Ki (Homo sapiens [6]),Ki (Adenosine receptor A2a [7]) [nM],Ratio Ki (Homo sapiens [8]),SMILES
38,41,,25,631,,,,,,,CCCn1c(=O)c2c(nc(-c3ccccc3)n2C)n(CC2CCCO2)c1=O (stereo not drawn)
17,26,1,2,,,,,,,,CCCn1c(=O)c2c(nc(-c3ccccc3)n2C)n(CCSCC)c1=O
,,,9,245,,589,195,0.4,,,CCCn1c(=O)c2[nH]c(-c3ccccc3)nc2n(CC[S+]([O-])CC)c1=O (stereo not drawn)
28,52,38,21,,,,,,,,CCn1c(=O)c2[nH]c(Cc3c(F)cccc3F)nc2n(Cc2cccs2)c1=O
7,22,17,4,,,,,,,,CCSCCn1c(=O)n(CC)c(=O)c2[nH]c(-c3ccc(-c4ccccc4)cc3)nc21
23,8,1,1,,,,,,,,CCn1c(=O)c2[nH]c(Cc3c(F)cccc3F)nc2n(Cc2ccccc2)c1=O
,30,42,19,,,,407,,,,CCn1c(=O)c2[nH]c(Cc3ccco3)nc2n(Cc2cccs2)c1=O
2,10,2,14,,,,,,,,O=c1c2[nH]c(-c3cccs3)nc2n(CC2CCCCC2)c(=O)n1CC1CCCCC1
34,5,10,0,,,,,,,,CCSCCn1c(=O)n(CC)c(=O)c2[nH]c(Cc3ccccc3)nc21
19,46,17,28,,,,,,,,CCOCCn1c(=O)n(CC)c(=O)c2[nH]c(-c3ccc(-c4ccccc4)cc3)nc21
22,5,2,13,,,,,,,,CCCn1c(=O)c2[nH]c(Cc3ccccc3)nc2n(CCOCC)c1=O
,39,,3,93.3,,,93.3,,,,CCCn1c(=O)c2[nH]c(-c3ccccc3)nc2n(CCS(=O)(=O)CC)c1=O
23,34,30,9,,,,,,,,CCn1c(=O)c2[nH]c(Cc3ccco3)nc2n(Cc2ccccc2)c1=O
39,24,47,6,,,,,,,,CCCn1c(=O)c2[nH]c(-c3ccccc3)nc2n(CCOCC)c1=O
29,,14,,,,282,,,1740,6.2,CCn1c(=O)c2c(nc(Cc3ccco3)n2C)n(Cc2ccccc2)c1=O
,64,,37,135,,,224,,,,CCCn1c(=O)c2[nH]c(-c3ccccc3)nc2n(CC2CCCO2)c1=O (stereo not drawn)
,,1,,,2.7,35.5,95.5,,123,3.5,CCn1c(=O)c2c(nc(Cc3cccs3)n2C)n(Cc2cccs2)c1=O

# — ChEMBL document CHEMBL1157555, “Synthesis and pharmacological evaluation of novel 1,3,8- and 1,3,7,8-substituted xanthines as adenosine receptor antagonists” (Bioorg Med Chem, 2010)
